ChEMBL document CHEMBL4261530, “Rational design and synthesis of novel phenylsulfonyl-benzamides as anti-prostate cancer agents” (Medchemcomm, 2017)

What was measured:
VCaP [1] = test: Potency index, ratio of enzalutamide IC50 to test compound IC50 for human VCaP cells; type: functional
VCaP [2] = test: Antiproliferative activity against human VCaP cells after 96 hrs by propidium iodide staining-based fluorescence assay; type: functional, cell-based
DU-145 [3] = test: Antiproliferative activity against human DU145 cells after 96 hrs by propidium iodide staining-based fluorescence assay; type: functional, cell-based
DU-145 [4] = test: Potency index, ratio of enzalutamide IC50 to test compound IC50 for human DU145 cells; type: functional
LNCaP [5] = test: Antiproliferative activity against human LNCAP cells after 96 hrs by propidium iodide staining-based fluorescence assay; type: functional, cell-based
CWR22R [6] = test: Potency index, ratio of enzalutamide IC50 to test compound IC50 for human 22Rv1 cells; type: functional
LNCaP [7] = test: Potency index, ratio of enzalutamide IC50 to test compound IC50 for human LNCAP cells; type: functional
CWR22R [8] = test: Antiproliferative activity against human 22Rv1 cells after 96 hrs by propidium iodide staining-based fluorescence assay; type: functional, cell-based
HEK293 = test: Cytotoxicity against HEK293 cells assessed as reduction in cell viability at 10 uM after 24 hrs by CellTiter-Blue assay relative to control; type: cell-based; details: human, hek293, 24 h
Summary of the method: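 HEK293 cells in DMEM with 10% FBS and 2 mM L-glutamine, seeded at 100,000 cells/ml and treated after 24 h at 10 µM for 24 h. […] Cell Titer Blue added for 2 h at 37°C, fluorescence read at 560/590 nm.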

IC50 (VCaP [2]) | IC50 (DU-145 [3]) | IC50 (LNCaP [5]) | SMILES | Ratio IC50 (VCaP [1]) | Activity (VCaP [2]) | Activity (DU-145 [3]) | Ratio IC50 (DU-145 [4]) | Activity (LNCaP [5]) | Ratio IC50 (CWR22R [6]) | Ratio IC50 (LNCaP [7]) | Activity (CWR22R [8]) | Activity (HEK293) | IC50 (CWR22R [8])
– | – | – | O=C(Nc1cccc(S(F)(F)(F)(F)F)c1)c1ccc(S(=O)(=O)c2ccc(O)cc2)cc1 | <=8 | Dose-dependent effect | Dose-dependent effect | <=8 | Dose-dependent effect | <=8 | <=8 | Dose-dependent effect | – | –
– | – | – | O=C(Nc1cccc(C(F)(F)F)c1)c1ccc(Sc2cccc(C(F)(F)F)c2)cc1 | <=8 | Dose-dependent effect | Dose-dependent effect | <=8 | Dose-dependent effect | <=8 | <=8 | Dose-dependent effect | – | –
– | – | – | O=C(Nc1cccc(S(F)(F)(F)(F)F)c1)c1ccc(Sc2ccc(O)cc2)cc1 | <=8 | Dose-dependent effect | Dose-dependent effect | <=8 | Dose-dependent effect | <=8 | <=8 | Dose-dependent effect | – | –
– | – | – | O=C(Nc1cc(C(F)(F)F)cc(C(F)(F)F)c1)c1ccc(Sc2ccc(O)cc2)cc1 | <=8 | Dose-dependent effect | Dose-dependent effect | <=8 | Dose-dependent effect | <=8 | <=8 | Dose-dependent effect | – | –
– | – | – | O=C(Nc1cccc(C(F)(F)F)c1)c1ccc(Sc2ccc(O)cc2)cc1 | <=8 | Dose-dependent effect | Dose-dependent effect | <=8 | Dose-dependent effect | <=8 | <=8 | Dose-dependent effect | – | –
– | – | – | O=C(Nc1ccccc1C(F)(F)F)c1ccc(Sc2ccc(O)cc2)cc1 | <=8 | Dose-dependent effect | Dose-dependent effect | <=8 | Dose-dependent effect | <=8 | <=8 | Dose-dependent effect | – | –
– | – | – | O=C(Nc1ccccc1C(F)(F)F)c1ccc([S+]([O-])c2ccc(O)cc2)cc1 (configuration not stated) | – | Dose-dependent effect | Dose-dependent effect | – | Dose-dependent effect | – | – | Dose-dependent effect | – | –
– | – | – | O=C(Nc1ccc(C(F)(F)F)cc1)c1ccc(S(=O)(=O)c2ccc(O)cc2)cc1 | <=8 | Dose-dependent effect | Dose-dependent effect | <=8 | Dose-dependent effect | <=8 | <=8 | Dose-dependent effect | – | –
– | – | – | O=C(Nc1ccccc1C(F)(F)F)c1ccc(S(=O)(=O)c2ccc(O)cc2)cc1 | <=8 | Dose-dependent effect | Dose-dependent effect | <=8 | Dose-dependent effect | <=8 | <=8 | Dose-dependent effect | – | –
– | – | – | N#Cc1ccc(NC(=O)c2ccc(S(=O)(=O)c3cccc(C(F)(F)F)c3)cc2)cc1C(F)(F)F | <=8 | Dose-dependent effect | Dose-dependent effect | <=8 | Dose-dependent effect | <=8 | <=8 | Dose-dependent effect | – | –
– | – | – | O=C(Nc1ccc([N+](=O)[O-])c(C(F)(F)F)c1)c1ccc(S(=O)(=O)c2ccc(O)cc2)cc1 | <=8 | Dose-dependent effect | Dose-dependent effect | <=8 | Dose-dependent effect | <=8 | <=8 | Dose-dependent effect | – | –
– | – | – | O=C(Nc1ccc(S(F)(F)(F)(F)F)cc1)c1ccc(Sc2ccc(O)cc2)cc1 | <=8 | Dose-dependent effect | Dose-dependent effect | <=8 | Dose-dependent effect | <=8 | <=8 | Dose-dependent effect | Toxic | –
– | – | – | O=C(Nc1ccc(S(F)(F)(F)(F)F)cc1)c1ccc(S(=O)(=O)c2ccc(O)cc2)cc1 | <=8 | Dose-dependent effect | Dose-dependent effect | <=8 | Dose-dependent effect | <=8 | <=8 | Dose-dependent effect | > 50% | –
Nd(Insoluble) | Nd(Insoluble) | Nd(Insoluble) | O=C(Nc1cccc(C(F)(F)F)c1)c1ccc(S(=O)(=O)c2cccc(C(F)(F)F)c2)cc1 | – | – | – | – | – | – | – | – | – | Nd(Insoluble)
– | – | – | O=C(Nc1ccc(C(F)(F)F)cc1)c1ccc(Sc2ccc(O)cc2)cc1 | <=8 | Dose-dependent effect | Dose-dependent effect | <=8 | Dose-dependent effect | <=8 | <=8 | Dose-dependent effect | – | –
– | – | – | O=C(Nc1cc(C(F)(F)F)ccc1C(F)(F)F)c1ccc(Sc2ccc(O)cc2)cc1 | <=8 | Dose-dependent effect | Dose-dependent effect | <=8 | Dose-dependent effect | <=8 | <=8 | Dose-dependent effect | Toxic | –
– | – | – | O=C(Nc1ccc(S(F)(F)(F)(F)F)cc1)c1ccc([S+]([O-])c2ccc(O)cc2)cc1 (configuration not stated) | <=8 | Dose-dependent effect | Dose-dependent effect | <=8 | Dose-dependent effect | <=8 | <=8 | Dose-dependent effect | – | –
– | – | – | O=C(Nc1cc(C(F)(F)F)cc(C(F)(F)F)c1)c1ccc(S(=O)(=O)c2ccc(O)cc2)cc1 | <=8 | Dose-dependent effect | Dose-dependent effect | <=8 | Dose-dependent effect | <=8 | <=8 | Dose-dependent effect | – | –
– | – | – | N#Cc1ccc(NC(=O)c2ccc(S(=O)(=O)c3ccc(O)cc3)cc2)cc1C(F)(F)F | <=8 | Dose-dependent effect | Dose-dependent effect | <=8 | Dose-dependent effect | <=8 | <=8 | Dose-dependent effect | – | –
– | – | – | O=C(Nc1ccc([N+](=O)[O-])c(C(F)(F)F)c1)c1ccc(Sc2ccc(O)cc2)cc1 | <=8 | Dose-dependent effect | Dose-dependent effect | <=8 | Dose-dependent effect | <=8 | <=8 | Dose-dependent effect | – | –
– | – | – | O=C(Nc1cccc(C(F)(F)F)c1)c1ccc(S(=O)(=O)c2ccc(O)cc2)cc1 | <=8 | Dose-dependent effect | Dose-dependent effect | <=8 | Dose-dependent effect | <=8 | <=8 | Dose-dependent effect | – | –
– | – | – | N#Cc1ccc(NC(=O)c2ccc(Sc3cccc(C(F)(F)F)c3)cc2)cc1C(F)(F)F | <=8 | Dose-dependent effect | Dose-dependent effect | <=8 | Dose-dependent effect | <=8 | <=8 | Dose-dependent effect | – | –
– | – | – | O=C(Nc1cc(C(F)(F)F)ccc1C(F)(F)F)c1ccc(S(=O)(=O)c2ccc(O)cc2)cc1 | <=8 | Dose-dependent effect | Dose-dependent effect | <=8 | Dose-dependent effect | <=8 | <=8 | Dose-dependent effect | – | –
– | – | – | N#Cc1ccc(NC(=O)c2ccc(Sc3ccc(O)cc3)cc2)cc1C(F)(F)F | <=8 | Dose-dependent effect | Dose-dependent effect | <=8 | Dose-dependent effect | <=8 | <=8 | Dose-dependent effect | – | –
